Results taken from the M2OR odorant receptor database.

Columns and labels:
Settings in all cases: stereoisomer not certain
OR6M1 T276K = system: OR6M1 T276K
Outline: (§1)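 Whether a receptor–molecule pair is responsive (active) rests on the original authors' judgment that its measured signal was statistically different from baseline. Pairs without that judgment are non-responsive (inactive). Sources used varied assay methods, commonly transient luciferase assays in mammalian cell lines.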

OR6N1 (Homo sapiens) = OR6N1 (Homo sapiens) (UniProt Q8NGY5)
Outline: as §1

OR6N2 (Homo sapiens) = OR6N2 (Homo sapiens) (UniProt Q8NGY6)
Outline: as §1

OR6P1 (Homo sapiens) = target: T1, OR6P1 (Homo sapiens) (UniProt Q8NGX9)
T1 sequence (whole entry): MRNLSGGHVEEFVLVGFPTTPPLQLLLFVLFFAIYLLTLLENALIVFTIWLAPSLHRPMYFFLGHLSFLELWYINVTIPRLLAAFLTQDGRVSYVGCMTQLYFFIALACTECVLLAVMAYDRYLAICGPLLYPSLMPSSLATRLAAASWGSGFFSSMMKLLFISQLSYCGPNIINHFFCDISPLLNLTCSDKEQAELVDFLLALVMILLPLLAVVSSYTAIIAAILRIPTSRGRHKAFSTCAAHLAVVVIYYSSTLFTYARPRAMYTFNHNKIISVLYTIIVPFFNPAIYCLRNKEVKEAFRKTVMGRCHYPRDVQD
Outline: as §1

OR6Q1 (Homo sapiens) = OR6Q1 (Homo sapiens) (UniProt Q8NGQ2)
Outline: as §1

OR6S1 (Homo sapiens) = OR6S1 (Homo sapiens) (UniProt Q8NH40)
Outline: as §1

OR6S1 T42I V156I = system: OR6S1 T42I V156I
Outline: as §1

OR6T1 (Homo sapiens) = OR6T1 (Homo sapiens) (UniProt Q8NGN1)
Outline: as §1

OR6T1 N2D = system: OR6T1 N2D
Outline: as §1

OR6V1 (Homo sapiens) = OR6V1 (Homo sapiens) (UniProt Q8N148)
Outline: as §1
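Note: active if original authors judged signal statistically different from baseline.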

OR6N2 (Homo sapiens), sequence (Q8NGY6 whole entry): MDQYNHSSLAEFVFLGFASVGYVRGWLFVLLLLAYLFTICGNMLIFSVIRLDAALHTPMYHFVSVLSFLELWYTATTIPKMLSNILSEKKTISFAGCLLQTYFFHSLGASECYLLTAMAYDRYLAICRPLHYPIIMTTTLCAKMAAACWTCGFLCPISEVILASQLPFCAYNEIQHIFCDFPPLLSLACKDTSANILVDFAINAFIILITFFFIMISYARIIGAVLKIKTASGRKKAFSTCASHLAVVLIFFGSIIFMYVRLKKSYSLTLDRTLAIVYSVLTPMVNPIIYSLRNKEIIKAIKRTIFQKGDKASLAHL
OR6T1 (Homo sapiens), sequence (Q8NGN1 whole entry): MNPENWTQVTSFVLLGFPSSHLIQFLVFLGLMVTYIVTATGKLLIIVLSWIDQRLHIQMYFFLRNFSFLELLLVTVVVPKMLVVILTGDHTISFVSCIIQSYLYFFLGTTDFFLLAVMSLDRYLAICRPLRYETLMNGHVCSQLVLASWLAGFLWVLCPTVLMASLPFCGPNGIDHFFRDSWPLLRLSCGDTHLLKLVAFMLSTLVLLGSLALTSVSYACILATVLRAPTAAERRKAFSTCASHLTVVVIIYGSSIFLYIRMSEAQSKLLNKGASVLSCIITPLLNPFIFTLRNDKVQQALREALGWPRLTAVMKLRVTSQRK
OR6S1 (Homo sapiens), sequence (Q8NH40 whole entry): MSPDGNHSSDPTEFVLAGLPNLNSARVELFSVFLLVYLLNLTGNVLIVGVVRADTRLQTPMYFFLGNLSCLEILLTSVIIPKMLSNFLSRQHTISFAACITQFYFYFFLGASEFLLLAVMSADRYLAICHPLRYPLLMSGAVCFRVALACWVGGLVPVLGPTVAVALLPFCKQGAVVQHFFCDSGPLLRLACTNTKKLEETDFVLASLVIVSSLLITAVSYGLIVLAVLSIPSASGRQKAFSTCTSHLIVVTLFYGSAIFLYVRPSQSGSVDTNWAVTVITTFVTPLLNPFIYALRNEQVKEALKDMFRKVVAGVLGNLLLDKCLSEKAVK
OR6V1 (Homo sapiens), sequence (Q8N148 whole entry): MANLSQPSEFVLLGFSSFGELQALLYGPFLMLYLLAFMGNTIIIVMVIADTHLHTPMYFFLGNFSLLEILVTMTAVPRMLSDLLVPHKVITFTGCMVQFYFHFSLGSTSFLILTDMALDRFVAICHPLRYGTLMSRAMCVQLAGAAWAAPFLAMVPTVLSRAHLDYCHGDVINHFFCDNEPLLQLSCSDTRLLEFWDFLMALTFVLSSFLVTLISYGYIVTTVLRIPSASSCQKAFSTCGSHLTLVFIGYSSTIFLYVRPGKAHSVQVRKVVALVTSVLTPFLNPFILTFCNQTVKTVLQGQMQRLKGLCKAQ
OR6N1 (Homo sapiens), sequence (Q8NGY5 whole entry): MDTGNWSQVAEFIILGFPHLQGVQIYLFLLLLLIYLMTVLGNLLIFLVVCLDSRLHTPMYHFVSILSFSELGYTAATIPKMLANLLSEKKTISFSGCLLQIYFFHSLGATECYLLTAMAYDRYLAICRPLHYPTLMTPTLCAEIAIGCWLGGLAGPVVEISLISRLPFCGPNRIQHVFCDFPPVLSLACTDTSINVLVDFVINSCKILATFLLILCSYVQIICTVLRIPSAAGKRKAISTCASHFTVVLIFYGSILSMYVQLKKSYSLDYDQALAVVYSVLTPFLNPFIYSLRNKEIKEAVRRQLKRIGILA
OR6Q1 (Homo sapiens), sequence (Q8NGQ2 whole entry): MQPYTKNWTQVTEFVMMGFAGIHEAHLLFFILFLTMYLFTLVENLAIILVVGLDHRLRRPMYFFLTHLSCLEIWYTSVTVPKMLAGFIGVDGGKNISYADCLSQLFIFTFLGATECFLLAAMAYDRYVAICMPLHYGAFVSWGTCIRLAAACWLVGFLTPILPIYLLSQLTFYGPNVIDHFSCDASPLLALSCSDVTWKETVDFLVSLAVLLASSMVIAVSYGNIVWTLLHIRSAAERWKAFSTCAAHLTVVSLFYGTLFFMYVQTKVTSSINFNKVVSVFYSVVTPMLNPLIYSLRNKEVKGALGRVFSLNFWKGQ
OR6T1 N2D, sequence (as listed by the source): as the sequence (Q8NGN1 whole entry) above, with N2D counted along it
OR6M1 T276K, sequence (as listed by the source, stated change not applied): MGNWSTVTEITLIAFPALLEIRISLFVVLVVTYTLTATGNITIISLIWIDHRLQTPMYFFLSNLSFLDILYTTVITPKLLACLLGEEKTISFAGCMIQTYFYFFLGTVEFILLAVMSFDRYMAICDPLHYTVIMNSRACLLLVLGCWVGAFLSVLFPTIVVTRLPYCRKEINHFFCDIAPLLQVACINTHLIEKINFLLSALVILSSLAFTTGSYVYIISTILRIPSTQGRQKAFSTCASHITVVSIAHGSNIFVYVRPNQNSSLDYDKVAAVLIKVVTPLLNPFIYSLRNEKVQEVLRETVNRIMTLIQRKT

## C=CCOC(=O)Cc1ccccc1
OR6M1 T276K
  odorant receptor agonist call: inactive
OR6N1 (Homo sapiens)
  odorant receptor agonist call: inactive
OR6N2 (Homo sapiens)
  odorant receptor agonist call: inactive
OR6P1 (Homo sapiens)
  odorant receptor agonist call: inactive
OR6Q1 (Homo sapiens)
  odorant receptor agonist call: inactive
OR6S1 (Homo sapiens)
  odorant receptor agonist call: inactive
OR6S1 T42I V156I
  odorant receptor agonist call: inactive
OR6T1 (Homo sapiens)
  odorant receptor agonist call: inactive
OR6T1 N2D
  odorant receptor agonist call: inactive
OR6V1 (Homo sapiens)
  odorant receptor agonist call: inactive

## COc1ccc(C=O)cc1
OR6P1 (Homo sapiens)
  odorant receptor agonist call: active

## Cc1c([N+](=O)[O-])c(C)c([N+](=O)[O-])c(C(C)(C)C)c1[N+](=O)[O-]
OR6N1 (Homo sapiens)
  odorant receptor agonist call: inactive
OR6N2 (Homo sapiens)
  odorant receptor agonist call: inactive
OR6P1 (Homo sapiens)
  odorant receptor agonist call: inactive
OR6Q1 (Homo sapiens)
  odorant receptor agonist call: inactive
OR6S1 (Homo sapiens)
  odorant receptor agonist call: inactive
OR6T1 (Homo sapiens)
  odorant receptor agonist call: inactive
OR6V1 (Homo sapiens)
  odorant receptor agonist call: inactive
